The values that follow come from ChEMBL document CHEMBL2021879, “Novel pyrrolopyrimidine analogues as potent dipeptidyl peptidase IV inhibitors based on pharmacokinetic property-driven optimization” (Eur J Med Chem, 2012).

A short description of series [1]: Oral bioavailability in Sprague-Dawley rat at 20 to 25 mg/kg administered as single dose. The format is ADME, organism-based. The settings on record: in vivo.
The nature of series [2]: Metabolic stability in rat liver microsomes assessed as compound remaining at 1 uM after 30 mins by LC-MS/MS. The format is ADME, Microsome. The settings on record: read-out: Stability. For orientation: Liver microsomes are vesicles of endoplasmic reticulum, rich in cytochrome P450 enzymes.
A short description of series [3]: Apparent permeability from basolateral to apical side in human Caco2 cells at 10 uM after 60 mins by LC-MS/MS analysis. The settings on record: Caco-2. In general terms: Passage across Caco-2 layers is used to estimate intestinal permeability.
Series [4] can be described thus: Apparent permeability from apical to basolateral side in human Caco2 cells at 10 uM after 60 mins by LC-MS/MS analysis. The settings on record: Caco-2.
Another series addresses Dipeptidyl peptidase 4 (Homo sapiens, UniProt P27487). The series can be described thus: Inhibition of human DPP4 after 10 mins.
Another series addresses Dipeptidyl peptidase 8 (Homo sapiens, UniProt Q6V1X1). The series can be described thus: Inhibition of DPP8.
Another series addresses Dipeptidyl peptidase 9 (Homo sapiens, UniProt Q86TI2). The series can be described thus: Inhibition of DPP9.
A short description of series [5]: Efflux ratio of apparent permeability from apical to basolateral side to basolateral to apical side in human Caco2 cells at 10 uM after 60 mins by LC-MS/MS analysis. To be noted: Caco-2.
Series [6] in a line: Metabolic stability in rat liver microsomes assessed as compound turnover at 1 uM after 30 mins by LC-MS/MS. The format is ADME, Microsome. To be noted: read-out: Drug metabolism. A digest of the protocol:
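Pooled rat liver microsomes, 30 min incubation; read-out is percent compound turnover (hepatic first-pass effect); mean of at least three independent determinations.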

For series [7], the system named is Mus musculus. The series can be described thus: Reduction of glucose excursions in C57Bl/6j lean mouse at 3 mg/kg, po measured after 45 mins by oral glucose tolerance test. The format is functional, organism-based. Also on record: dose 3 mg/kg. The method, boiled down: (§1)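 OGTT after oral treatment: C57BL/6j lean mice at 3 mg/kg, and ob/ob mice at 1, 3 and 10 mg/kg. Blood glucose followed over the glucose challenge; excursion expressed as AUC₀₋₁₂₀ change rate (percent inhibition).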

Series [8] in a line: Half life in Sprague-Dawley rat at 20 to 25 mg/kg, po and […], iv administered as single dose. The format is ADME, organism-based. Also on record: dose 20-25 mg/kg, route oral. The settings on record: in vivo.
For series [9], the system named is Mus musculus. The series can be described thus: Reduction of glucose excursions in ob/ob type 2 diabetes mouse model at 1 mg/kg, po measured after 45 mins by oral glucose tolerance test. The format is functional. To be noted: 0.75 h. The method, boiled down: as §1
The test system of series [10] is Mus musculus. The series can be described thus: Reduction of glucose excursions in ob/ob type 2 diabetes mouse model at 3 mg/kg, po measured after 45 mins by oral glucose tolerance test. To be noted: 0.75 h. The format is functional. A digest of the protocol:
as §1

In series [11] the test system is Mus musculus. The series can be described thus: Reduction of glucose excursions in ob/ob type 2 diabetes mouse model at 10 mg/kg, po measured after 45 mins by oral glucose tolerance test. The format is functional. To be noted: 0.75 h. The method, boiled down:
as §1

The target of series [12] is Voltage-gated inwardly rectifying potassium channel KCNH2 (Homo sapiens, UniProt Q12809).

Molecules are shown by their SMILES. Activity calls are given as the source filed them.

Dipeptidyl peptidase 4, sequence (P27487 whole entry): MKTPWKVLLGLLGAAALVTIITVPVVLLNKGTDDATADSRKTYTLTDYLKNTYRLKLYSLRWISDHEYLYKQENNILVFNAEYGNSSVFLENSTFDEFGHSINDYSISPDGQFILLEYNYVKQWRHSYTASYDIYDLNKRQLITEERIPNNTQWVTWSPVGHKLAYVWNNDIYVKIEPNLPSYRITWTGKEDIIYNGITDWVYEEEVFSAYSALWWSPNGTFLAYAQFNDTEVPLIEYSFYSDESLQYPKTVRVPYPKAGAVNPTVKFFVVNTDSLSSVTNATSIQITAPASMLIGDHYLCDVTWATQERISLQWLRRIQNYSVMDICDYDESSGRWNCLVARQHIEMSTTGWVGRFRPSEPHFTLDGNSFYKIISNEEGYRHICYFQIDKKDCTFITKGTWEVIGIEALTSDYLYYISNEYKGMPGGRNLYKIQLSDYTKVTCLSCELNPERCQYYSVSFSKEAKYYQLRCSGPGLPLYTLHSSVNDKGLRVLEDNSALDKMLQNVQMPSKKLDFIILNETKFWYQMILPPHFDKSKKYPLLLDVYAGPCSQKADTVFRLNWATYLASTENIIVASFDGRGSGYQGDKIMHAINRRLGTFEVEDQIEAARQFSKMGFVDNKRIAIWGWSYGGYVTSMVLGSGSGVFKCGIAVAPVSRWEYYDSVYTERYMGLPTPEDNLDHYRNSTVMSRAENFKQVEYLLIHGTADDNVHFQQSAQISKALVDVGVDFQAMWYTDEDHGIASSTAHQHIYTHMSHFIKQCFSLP
Dipeptidyl peptidase 9, sequence (Q86TI2 whole entry): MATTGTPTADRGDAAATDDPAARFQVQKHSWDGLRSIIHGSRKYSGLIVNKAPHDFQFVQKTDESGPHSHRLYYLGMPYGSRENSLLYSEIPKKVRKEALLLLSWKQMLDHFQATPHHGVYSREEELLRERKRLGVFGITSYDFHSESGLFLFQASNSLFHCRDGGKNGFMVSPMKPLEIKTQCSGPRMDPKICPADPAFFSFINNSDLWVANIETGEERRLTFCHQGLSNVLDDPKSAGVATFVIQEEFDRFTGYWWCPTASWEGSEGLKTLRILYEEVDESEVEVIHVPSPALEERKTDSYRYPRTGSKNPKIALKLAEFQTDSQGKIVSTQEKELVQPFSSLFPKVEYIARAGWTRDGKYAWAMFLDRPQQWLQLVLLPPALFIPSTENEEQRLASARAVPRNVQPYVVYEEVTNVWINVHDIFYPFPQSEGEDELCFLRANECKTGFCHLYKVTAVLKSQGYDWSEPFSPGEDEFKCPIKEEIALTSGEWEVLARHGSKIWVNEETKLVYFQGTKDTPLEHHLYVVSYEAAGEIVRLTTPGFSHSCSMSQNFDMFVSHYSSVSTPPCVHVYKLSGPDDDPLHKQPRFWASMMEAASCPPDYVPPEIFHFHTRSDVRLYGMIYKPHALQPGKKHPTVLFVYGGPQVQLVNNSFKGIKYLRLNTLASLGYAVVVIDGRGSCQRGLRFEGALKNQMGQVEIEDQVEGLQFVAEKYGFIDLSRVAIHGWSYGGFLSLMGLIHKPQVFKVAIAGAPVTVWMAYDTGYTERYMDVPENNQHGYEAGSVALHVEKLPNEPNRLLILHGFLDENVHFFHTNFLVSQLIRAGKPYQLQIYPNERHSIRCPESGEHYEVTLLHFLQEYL
Dipeptidyl peptidase 8, sequence (Q6V1X1 whole entry): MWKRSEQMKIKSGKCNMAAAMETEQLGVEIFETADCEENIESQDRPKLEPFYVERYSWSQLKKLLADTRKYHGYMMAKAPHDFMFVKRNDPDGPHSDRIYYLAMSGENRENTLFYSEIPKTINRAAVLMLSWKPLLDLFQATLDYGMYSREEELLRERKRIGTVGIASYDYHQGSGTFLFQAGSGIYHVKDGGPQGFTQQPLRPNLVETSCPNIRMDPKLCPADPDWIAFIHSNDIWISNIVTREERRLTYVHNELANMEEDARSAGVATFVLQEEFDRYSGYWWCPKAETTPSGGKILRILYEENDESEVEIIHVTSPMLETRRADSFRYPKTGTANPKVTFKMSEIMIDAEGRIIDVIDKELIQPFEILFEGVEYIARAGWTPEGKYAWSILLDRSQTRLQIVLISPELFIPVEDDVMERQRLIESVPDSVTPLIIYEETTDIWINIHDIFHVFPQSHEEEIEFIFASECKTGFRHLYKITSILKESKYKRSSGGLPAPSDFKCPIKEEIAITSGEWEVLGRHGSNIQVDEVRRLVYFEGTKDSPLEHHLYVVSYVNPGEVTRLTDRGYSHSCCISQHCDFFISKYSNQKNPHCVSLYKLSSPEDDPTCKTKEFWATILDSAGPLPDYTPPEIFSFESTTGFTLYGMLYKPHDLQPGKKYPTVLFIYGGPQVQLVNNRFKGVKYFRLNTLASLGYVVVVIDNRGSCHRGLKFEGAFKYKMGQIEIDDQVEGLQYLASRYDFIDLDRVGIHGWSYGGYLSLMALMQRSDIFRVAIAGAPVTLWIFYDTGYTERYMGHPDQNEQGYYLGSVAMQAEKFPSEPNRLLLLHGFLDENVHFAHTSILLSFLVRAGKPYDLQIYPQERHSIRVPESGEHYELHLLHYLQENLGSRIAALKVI
Voltage-gated inwardly rectifying potassium channel KCNH2, sequence (Q12809 whole entry): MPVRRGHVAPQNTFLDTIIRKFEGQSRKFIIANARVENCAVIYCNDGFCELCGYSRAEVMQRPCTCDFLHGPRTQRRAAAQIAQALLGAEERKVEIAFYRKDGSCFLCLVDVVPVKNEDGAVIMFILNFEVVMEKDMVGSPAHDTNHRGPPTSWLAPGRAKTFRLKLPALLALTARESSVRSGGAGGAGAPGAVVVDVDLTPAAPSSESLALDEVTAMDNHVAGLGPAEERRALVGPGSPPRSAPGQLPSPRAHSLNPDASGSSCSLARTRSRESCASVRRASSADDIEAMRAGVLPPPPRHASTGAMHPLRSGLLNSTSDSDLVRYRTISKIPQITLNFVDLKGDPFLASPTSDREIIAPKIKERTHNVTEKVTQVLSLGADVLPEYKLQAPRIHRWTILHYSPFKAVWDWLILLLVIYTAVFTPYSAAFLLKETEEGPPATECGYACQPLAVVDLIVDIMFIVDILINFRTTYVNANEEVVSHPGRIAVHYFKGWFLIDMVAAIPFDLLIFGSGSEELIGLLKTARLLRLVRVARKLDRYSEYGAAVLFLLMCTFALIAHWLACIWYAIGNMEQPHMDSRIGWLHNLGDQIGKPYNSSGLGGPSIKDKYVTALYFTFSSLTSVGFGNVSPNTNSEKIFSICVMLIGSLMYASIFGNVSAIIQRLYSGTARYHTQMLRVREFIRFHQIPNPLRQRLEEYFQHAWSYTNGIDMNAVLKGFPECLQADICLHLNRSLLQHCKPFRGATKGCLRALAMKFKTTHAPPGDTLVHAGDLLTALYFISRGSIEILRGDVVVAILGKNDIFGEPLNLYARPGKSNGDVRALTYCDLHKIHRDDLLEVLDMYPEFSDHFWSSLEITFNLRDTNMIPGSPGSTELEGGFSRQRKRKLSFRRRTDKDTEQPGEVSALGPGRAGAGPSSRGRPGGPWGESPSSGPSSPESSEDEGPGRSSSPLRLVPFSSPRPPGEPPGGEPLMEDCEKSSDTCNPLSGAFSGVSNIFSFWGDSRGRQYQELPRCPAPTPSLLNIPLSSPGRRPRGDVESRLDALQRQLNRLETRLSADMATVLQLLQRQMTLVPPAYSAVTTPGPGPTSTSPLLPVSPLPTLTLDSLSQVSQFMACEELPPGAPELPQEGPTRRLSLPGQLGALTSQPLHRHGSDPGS

With `N#Cc1ccccc1Cn1c(N2CCC[C@@H](N)C2)nc2[nH]ccc2c1=O`, the bioavailability – broadly, the share of a dose that reaches the circulation, judged against a reference dose that is usually intravenous – in [1] is 5.7%. In series [2], the remaining at 0.5 h, 1 µM was found to be 65.1%.

As to `N#Cc1ccccc1Cn1c(N2CCC[C@@H](N)C2)nc2sccc2c1=O`, the remaining at 0.5 h, 1 µM in series [2] amounted to 24.6%.

For `N#Cc1ccccc1Cn1c(N2CCC[C@@H](N)C2)nc2[nH]c(-c3cccnc3)cc2c1=O`, in series [3], the Papp B→A (in general, the apparent permeability from the basolateral to the apical side of a cell layer) at 1 h, 10 µM came to 6.01 ×10⁻⁶ cm/s. In addition, the Papp A→B (as a rule, the apparent permeability from the apical to the basolateral side of a cell layer) at 1 h, 10 µM in [4] worked out at 2.55 ×10⁻⁶ cm/s. Also, in [2], the remaining at 0.5 h, 1 µM was 73.8%. Moreover, the IC50 (usually the concentration that gives 50% inhibition) is 0.00234 µM at Dipeptidyl peptidase 4, over 10 µM against Dipeptidyl peptidase 8 and over 10 µM against Dipeptidyl peptidase 9.

Consider `N#Cc1ccccc1Cn1c(N2CCC[C@@H](N)C2)nc2cc[nH]c2c1=O`, for which the efflux ratio (usually a quotient of directional permeabilities that is used to spot active efflux) at 1 h, 10 µM in [5] was 4.2. Moreover, the Papp B→A at 1 h, 10 µM in series [3] was determined as 14.4 ×10⁻⁶ cm/s. Moreover, the Papp A→B at 1 h, 10 µM in series [4] came to 3.44 ×10⁻⁶ cm/s. Also, the remaining at 0.5 h, 1 µM in [2] was 39.2%.

In series [1], `N#Cc1ccccc1Cn1c(N2CCC[C@@H](N)C2)nc2ccsc2c1=O` showed a bioavailability of 23.3%. Also, the remaining at 0.5 h, 1 µM in series [2] was 6.6%. In addition, in series [6], the metabolised at 0.5 h, 1 µM was 93%. In addition, the inhibition result in the series with Mus musculus [7] was “Active”.

For the compound `Cc1cc2c(=O)n(Cc3ccccc3C#N)c(N3CCC[C@@H](N)C3)nc2[nH]1`, the Papp B→A at 1 h, 10 µM in series [3] was found to be 9.36 ×10⁻⁶ cm/s. In addition, the Papp A→B at 1 h, 10 µM in [4] stood at 4.36 ×10⁻⁶ cm/s. In addition, the remaining at 0.5 h, 1 µM in series [2] was 91.4%. Besides, the IC50 against Dipeptidyl peptidase 4 is 0.0138 µM; on Dipeptidyl peptidase 8 it was over 25 µM; against Dipeptidyl peptidase 9, over 25 µM.

As to `Cc1csc2nc(N3CCC[C@@H](N)C3)n(Cc3ccccc3C#N)c(=O)c12`, in series [2], the remaining at 0.5 h, 1 µM stood at 3.27%.

As to `N#Cc1ccccc1Cn1c(N2CCC[C@@H](N)C2)nc2c(-c3cccnc3)c[nH]c2c1=O`, in series [5], the efflux ratio at 1 h, 10 µM is 37.8. Besides, the Papp B→A at 1 h, 10 µM in [3] came out at 11.3 ×10⁻⁶ cm/s. The Papp A→B at 1 h, 10 µM in series [4] was 0.3 ×10⁻⁶ cm/s.

Turning to `N#Cc1ccccc1Cn1c(N2CCC[C@@H](N)C2)nc2[nH]c(Br)cc2c1=O`, in series [3], the Papp B→A at 1 h, 10 µM was found to be 11.4 ×10⁻⁶ cm/s. The Papp A→B at 1 h, 10 µM in [4] is 5.48 ×10⁻⁶ cm/s. For the same compound, in series [2], the remaining at 0.5 h, 1 µM came to 71.9%. Further, the IC50 on Dipeptidyl peptidase 4 is 0.00264 µM; at Dipeptidyl peptidase 8, over 25 µM; on Dipeptidyl peptidase 9, over 25 µM.

On to `N#Cc1ccccc1Cn1c(N2CCC[C@@H](N)C2)nc2c(-c3ccncc3)c[nH]c2c1=O`, for which the efflux ratio at 1 h, 10 µM in series [5] is 2.51. The apparent permeability from basolateral to apical (Papp B→A) at 1 h, 10 µM in series [3] amounted to 10.3 ×10⁻⁶ cm/s. The Papp A→B at 1 h, 10 µM in series [4] was found to be 4.13 ×10⁻⁶ cm/s. In series [2], the remaining at 0.5 h, 1 µM was 28.1%.

With `Cn1c(=O)cc(N2CCC[C@@H](N)C2)n(Cc2ccccc2C#N)c1=O`, in the series with Mus musculus [7], the inhibition result is “Active”.

As for `N#Cc1ccccc1Cn1c(N2CCC[C@@H](N)C2)nc2scc(C(F)(F)F)c2c1=O`, the remaining at 0.5 h, 1 µM in series [2] came out at 4.6%.

For `Cn1c(Br)c(Br)c2c(=O)n(Cc3ccccc3C#N)c(N3CCC[C@@H](N)C3)nc21`, in series [5], the efflux ratio at 1 h, 10 µM came to 3.37. Further, the Papp B→A at 1 h, 10 µM in series [3] was 8.41 ×10⁻⁶ cm/s. In addition, the Papp A→B at 1 h, 10 µM in series [4] was found to be 2.5 ×10⁻⁶ cm/s. In addition, the remaining at 0.5 h, 1 µM in [2] was determined as 41%.

Regarding `N#Cc1ccccc1Cn1c(N2CCC[C@@H](N)C2)nc2[nH]c(-c3ccc(F)cc3)cc2c1=O`, the efflux ratio at 1 h, 10 µM in series [5] came to 45.3. The Papp B→A at 1 h, 10 µM in series [3] was found to be 26.6 ×10⁻⁶ cm/s. Moreover, the Papp A→B at 1 h, 10 µM in series [4] is 0.59 ×10⁻⁶ cm/s.

Consider `N#Cc1ccccc1Cn1c(N2CCC[C@@H](N)C2)nc2c(Br)c[nH]c2c1=O`, for which the Papp B→A at 1 h, 10 µM in series [3] worked out at 18.4 ×10⁻⁶ cm/s. In series [4], the Papp A→B at 1 h, 10 µM amounted to 2.81 ×10⁻⁶ cm/s. The bioavailability in series [1] was determined as 41%. The remaining at 0.5 h, 1 µM in [2] is 78%. The IC50 against Dipeptidyl peptidase 8 was over 10 µM; against Dipeptidyl peptidase 9, over 10 µM; in [12] it was over 300 µM. In addition, in series [8], the half-life (in general, the time needed for the level to fall by half in the phase considered) is 2 h. For the same compound, in the series with Mus musculus [7], the inhibition entry was “Active”. In addition, in the series with Mus musculus [9], the inhibition in vivo (commonly the relative decrease from the control value, in per cent) at 1 mg/kg was 27.9%. Also, in the series with Mus musculus [10], the inhibition in vivo at 3 mg/kg is 51.9%. This compound also displayed an inhibition in vivo at 10 mg/kg in the series with Mus musculus [11] of 72.7%.

Take `Cn1ccc2c(=O)n(Cc3ccccc3C#N)c(N3CCC[C@@H](N)C3)nc21`: in series [5], the efflux ratio at 1 h, 10 µM came to 13.3. Also, the Papp B→A at 1 h, 10 µM in series [3] was 24.6 ×10⁻⁶ cm/s. In series [4], the Papp A→B at 1 h, 10 µM turned out to be 1.84 ×10⁻⁶ cm/s.

`Cc1csc2c(=O)n(Cc3ccccc3C#N)c(N3CCC[C@@H](N)C3)nc12`: in series [2], the remaining at 0.5 h, 1 µM amounted to 0%.

Turning to `N#Cc1ccccc1Cn1c(N2CCC[C@@H](N)C2)nc2c(-c3ccsc3)c[nH]c2c1=O`, the efflux ratio at 1 h, 10 µM in series [5] amounted to 11.4. Moreover, the Papp B→A at 1 h, 10 µM in series [3] was 21.2 ×10⁻⁶ cm/s. Also, the Papp A→B at 1 h, 10 µM in [4] worked out at 1.86 ×10⁻⁶ cm/s.
